Laboratory results reported in ChEMBL document CHEMBL4304759, “Identifying Novel Anti-Osteoporosis Leads with a Chemotype-Assembly Approach” (J Med Chem, 2019).
Activity calls are given as the source filed them. No cut-off for these calls is given here.

How the values were obtained:
[1] = Toxicity in ovariectomized Sprague-Dawley rat assessed as effect on spleen at 10 mg/kg/day, po for 3 months measured post-last dose; type: organism-based; conditions: in vivo
[2] = test system: BMDM; assay: Anti-osteoporosis activity in C57BL/6 mouse bone marrow macrophages assessed as inhibition of M-CSF/RANKL-induced osteoclast differentiation by measuring reduction in hydroxyapatite resorption at 0.01 to 1 uM measured after 48 hrs by microscopic analysis; type: functional, cell-based
Summary of the method: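 BMMs were driven to mature osteoclasts with GST-rRANKL plus M-CSF (30 ng/mL) on collagen-coated plates. Equal numbers were reseeded onto hydroxyapatite-coated wells with GST-rRANKL/M-CSF, with or without compound, for 48 h. Cells were bleached off, resorbed areas imaged by inverted microscope, and percent surface resorbed quantified.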

[3] = Renal toxicity in ovariectomized Sprague-Dawley rat assessed as effect on kidney at 10 mg/kg/day, po for 3 months measured post-last dose; type: organism-based; conditions: in vivo
[4] = Toxicity in ovariectomized Sprague-Dawley rat assessed as effect on alkaline phosphatase level at 10 mg/kg/day, po for 3 months measured post-last dose; type: organism-based; conditions: in vivo
[5] = test system: BMDM; assay: (§1) Anti-osteoporosis activity in C57BL/6 mouse bone marrow macrophages assessed as inhibition of M-CSF/RANKL-induced osteoclast differentiation by measuring reduction in MMP9 gene expression at 0.1 uM supplemented with fresh medium containing compounds every 2 days for 5 by trizol-reagent based RT-PCR analysis; type: functional, cell-based
Summary of the method: (§2)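 BMMs from femur/tibia of six-week-old C57BL/6 mice, seeded at 1×10^5 cells/well in complete α-MEM (10% FBS) with M-CSF 30 ng/mL and GST-rRANKL 100 ng/mL, with or without compound at 0.1 μM for 5 days. RNA extracted with TRIzol, reverse-transcribed, then qPCR with SYBR-type premix: 40 cycles of 95 °C 10 s, 56 °C 10 s, 72 °C 30 s.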

[6] = test system: Rattus norvegicus; assay: Anti-osteoporosis activity in ovariectomized Sprague-Dawley rat assessed as reduction in serum PINP level at 10 mg/kg/day, po for 3 months measured post-last dose; type: functional, organism-based
[7] = Toxicity in ovariectomized Sprague-Dawley rat assessed as effect on aspartate transaminase level at 10 mg/kg/day, po for 3 months measured post-last dose; type: organism-based; conditions: in vivo
[8] = test system: BMDM; assay: as §1, with “NFATc1” for “MMP9”; type: functional, cell-based; summary of the method: as §2
[9] = test system: Rattus norvegicus; assay: Effect on serum RANKL level in ovariectomized Sprague-Dawley rat at 10 mg/kg/day, po for 3 months measured post-last dose; type: organism-based; conditions: in vivo
[10] = Toxicity in ovariectomized Sprague-Dawley rat assessed as effect on total cholesterol level at 10 mg/kg/day, po for 3 months measured post-last dose; type: organism-based; conditions: in vivo
[11] = Pulmonary toxicity in ovariectomized Sprague-Dawley rat assessed as effect on lung at 10 mg/kg/day, po for 3 months measured post-last dose; type: organism-based; conditions: in vivo
[12] = test system: C3H 10T1/2; assay: Cytotoxicity against mouse C3H10T1/2 cells assessed as effect on cell viability at 0.1 to 100 uM measured after 48 to 72 hrs by CCK8 assay; type: cell-based; conditions: c3h 10t1/2, 100 µM
Summary of the method: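 C3H10T1/2 cells in log phase were seeded at 6×10^3 per well and held 24 h. They were then exposed to DMSO vehicle or compound at 0.1–100 μM for 48 h or 72 h. CCK-8 was added for 30 min at 37 °C and absorbance read at 450 nm.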

[13] = test system: C3H 10T1/2; assay: Osteogenic activity in mouse C3H10T1/2 cells assessed as effect on osteogenic medium-induced osteoblast differentiation by measuring calcium deposition at 0.1 to 10 uM after 14 days by alizarin red dye-based assay; type: cell-based; conditions: c3h 10t1/2, 336 h
Summary of the method: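 C3H10T1/2 cells were seeded at 5×10^4 cells/cm² in α-MEM with 10% FBS for 24 h. Osteogenic induction used medium with 5% FBS, 10⁻⁷ M dexamethasone, 50 μM ascorbic acid and 10 mM β-glycerol-phosphate, with or without compound, for 14 days. Cells were fixed in 4.0% formaldehyde and stained with 0.1% Alizarin red (pH 4.4) for 5 min at room temperature.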

[14] = Toxicity in ovariectomized Sprague-Dawley rat assessed as effect on blood urea nitrogen level at 10 mg/kg/day, po for 3 months measured post-last dose; type: organism-based; conditions: in vivo
[15] = test system: BMDM; assay: as §1, with “c-FOS” for “MMP9”; type: functional, cell-based; summary of the method: as §2
[16] = Toxicity in ovariectomized Sprague-Dawley rat assessed as effect on thymus at 10 mg/kg/day, po for 3 months measured post-last dose; type: organism-based; conditions: in vivo
[17] = Toxicity in ovariectomized Sprague-Dawley rat assessed as effect on alanine aminotransferase level at 10 mg/kg/day, po for 3 months measured post-last dose; type: organism-based; conditions: in vivo
[18] = Toxicity in ovariectomized Sprague-Dawley rat assessed as effect on uterus at 10 mg/kg/day, po for 3 months measured post-last dose; type: organism-based; conditions: in vivo
[19] = test system: Rattus norvegicus; assay: Anti-osteoporosis activity in ovariectomized Sprague-Dawley rat assessed as reduction in serum CTX1 level at 10 mg/kg/day, po for 3 months measured post-last dose; type: functional, organism-based
[20] = Cardiotoxicity in ovariectomized Sprague-Dawley rat assessed as effect on heart at 10 mg/kg/day, po for 3 months measured post-last dose; type: toxicity, organism-based; conditions: in vivo
[21] = Toxicity in ovariectomized Sprague-Dawley rat assessed as effect on creatinine level at 10 mg/kg/day, po for 3 months measured post-last dose; type: organism-based; conditions: in vivo
[22] = Toxicity in ovariectomized Sprague-Dawley rat assessed as effect on total triglyceride level at 10 mg/kg/day, po for 3 months measured post-last dose; type: organism-based; conditions: in vivo
[23] = test system: Rattus norvegicus; assay: Anti-osteoporosis activity in ovariectomized Sprague-Dawley rat assessed as reduction in serum osteocalcin level at 10 mg/kg/day, po for 3 months measured post-last dose; type: functional, organism-based
[24] = test system: BMDM; assay: Anti-osteoporosis activity in C57BL/6 mouse bone marrow macrophages assessed as inhibition of M-CSF/RANKL-induced osteoclast differentiation supplemented with fresh medium containing compounds every 2 days for 5 measured post-last dose by TRAP staining based assay; type: functional, cell-based
Summary of the method: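 Mouse (C57BL/6, 6-week) BMMs were plated at 6×10³ cells/well with M-CSF 30 ng/mL overnight, then given complete α-MEM with M-CSF and GST-rRANKL 100 ng/mL plus compound at varied concentrations, refreshed every 2 days. At day 5 cells were fixed in 4% paraformaldehyde and TRAcP-stained; TRAcP+ cells with >3 nuclei were counted.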

[25] = Hepatotoxicity in ovariectomized Sprague-Dawley rat assessed as effect on liver at 10 mg/kg/day, po for 3 months measured post-last dose; type: toxicity, organism-based; conditions: in vivo
[26] = test system: Rattus norvegicus; assay: Anti-osteoporosis activity in ovariectomized Sprague-Dawley rat assessed as reduction in femur bone mass loss at 10 mg/kg/day, po for 3 months measured post-last dose by micro-CT analysis; type: functional, organism-based
[27] = test system: BMDM; assay: as §1, with “TRAcP” for “MMP9”; type: functional, cell-based; summary of the method: as §2
[28] = test system: Rattus norvegicus; assay: Anti-osteoporosis activity in ovariectomized Sprague-Dawley rat assessed as femur bone mineral density loss at 10 mg/kg/day, po for 3 months measured post-last dose by dual energy X-ray absorptiometry (RVb = 19%); type: functional

In the case of `O=C(Cn1cc(-c2ccncc2)nn1)Nc1nccs1`, the Activity [1] is reported as “Non-Toxic”, the inhibition [2] is reported as “Active” and the Activity [3] is reported as “Non-Toxic”. The Activity [4] was “Non-Toxic”, the inhibition [5] was “Active” and the Activity [6] was “Active”. The Activity [7] was “Non-Toxic”, the inhibition [8] was “Active” and the Activity [9] was “Non-Toxic”. For the same compound, the Activity [10] was “Non-Toxic”, the Activity [11] was “Non-Toxic” and the Activity [12] was “Non-Toxic”. For the same compound, the Activity [13] was “Non-Toxic”, the Activity [14] was “Non-Toxic” and the inhibition [15] was “Active”. For the same compound, the Activity [16] was “Non-Toxic”, the Activity [17] was “Non-Toxic” and the Activity [18] was “Non-Toxic”. For the same compound, the Activity [19] was “Active”, the Activity [20] was “Non-Toxic” and the Activity [21] was “Non-Toxic”. The Activity [22] was “Non-Toxic”, the Activity [23] was “Active” and the inhibition [24] was “Dose-dependent effect”. The IC50 ([24]; C57BL/6, BMDM, 5 days) was 2 nM, the Activity [25] was “Non-Toxic” and the Activity [26] was “inactive”. For the same compound, the inhibition [27] was “Active” and the Activity [28] was 8%.
